Calls of active or inactive are those of the source. No cut-off for these calls is given here.
Tests used:
[1] = system: SH-SY5Y; assay: Neuroprotective activity in human SH-SY5Y cells assessed as inhibition Abeta25-35-induced reduction of cell viability at 10 uM compound pretreated for 2 hrs before induction cell viability measured after 24 hrs (reference value: 69.77%); format: functional
[2] = system: SH-SY5Y; assay: Neuroprotective activity in human SH-SY5Y cells assessed as inhibition Abeta25-35-induced reduction of cell viability at 1 uM compound pretreated for 2 hrs before induction cell viability measured after 24 hrs (reference value: 69.77%); format: functional
[3] = system: SH-SY5Y; assay: Neuroprotective activity in human SH-SY5Y cells assessed as inhibition H2O2-induced damage measured as cell viability at 100 uM measured after 24 hrs; format: functional
In short: (§1)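 Human SH-SY5Y cells were subjected to H2O2-induced damage, with compounds at 1 or 10 μM and L-NAC at 100 μM as the positive control. Cell viability was compared with control and with H2O2-only wells. Data are mean ± SD, n = 3-6.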

[4] = system: SH-SY5Y; assay: Neuroprotective activity in human SH-SY5Y cells assessed as inhibition Abeta25-35-induced reduction of cell viability at 10 uM after 24 hrs by SRB assay; format: functional
[5] = system: SH-SY5Y; assay: Neuroprotective activity in human SH-SY5Y cells assessed as inhibition OGD-induced injuries measured as cell viability at 10 uM measured after 24 hrs; format: functional
In short: (§2)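 Oxygen-glucose deprivation (OGD) injury was applied to human SH-SY5Y cells, with compounds at 1 μM or higher. Cell viability, or its increase, was compared with control and with OGD-only wells. Data are mean ± SD, n = 3-6.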

[6] = system: SH-SY5Y; assay: Neuroprotective activity in human SH-SY5Y cells assessed as inhibition H2O2-induced damage measured as cell viability at 10 uM measured after 24 hrs; format: functional; in short: as §1
[7] = system: SH-SY5Y; assay: Neuroprotective activity in human SH-SY5Y cells assessed as inhibition H2O2-induced damage measured as cell viability at 1 uM measured after 24 hrs; format: functional, cell-based; in short: as §1
[8] = system: SH-SY5Y; assay: Neuroprotective activity in human SH-SY5Y cells assessed as inhibition OGD-induced injuries measured as cell viability at 1 uM measured after 24 hrs; format: functional; in short: as §2
[9] = system: A549; assay: Cytotoxicity against human A549 cells by MTT assay; format: functional
In short: (§3)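 Cells were exposed to compound at 10 μM, and cytotoxicity was expressed as percent inhibition of growth.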

[10] = Cytotoxicity against human HL60 cells by MTT assay; format: functional, HL-60; in short: as §3
[11] = system: SH-SY5Y; assay: Neuroprotective activity in human SH-SY5Y cells assessed as inhibition OGD-induced injuries measured as increase in cell viability at 1 uM measured after 24 hrs; format: functional; in short: as §2

Compound | Activity [1] | Activity [2] | also measured
Cc1ccccc1-c1ccc(-c2noc(Cc3c[nH]c4ccccc34)n2)o1 | inactive | inactive | –
CC(=O)N[C@@H](CS)C(=O)O [ACETYLCYSTEINE] | – | – | Activity [3]: 89.2%
Brc1ccc(-c2ccc(-c3noc(Cc4c[nH]c5ccccc45)n3)o2)cc1 | 83.5% | inactive | –
Cc1ccc(-c2ccc(-c3noc(Cc4c[nH]c5ccccc45)n3)o2)cc1 | 80.3% | inactive | –
CC(C)(C)c1ccc(-c2ccc(-c3noc(Cc4c[nH]c5ccccc45)n3)o2)cc1 | 92.1% | inactive | –
Oc1ccc(-c2ccc(-c3noc(Cc4c[nH]c5ccccc45)n3)o2)cc1 | inactive | inactive | –
CN1CCN(c2ccc(-c3ccc(-c4noc(Cc5c[nH]c6ccccc56)n4)o3)cc2)CC1 | inactive | inactive | –
CCc1ccc(-c2ccc(-c3noc(Cc4c[nH]c5ccccc45)n3)o2)cc1 | 100% | inactive | –
CCCc1ccc(-c2ccc(-c3noc(Cc4c[nH]c5ccccc45)n3)o2)cc1 | 114.2% | 89.7% | Activity [4]: 96%
Fc1ccc(-c2ccc(-c3noc(Cc4c[nH]c5ccccc45)n3)o2)cc1 | 84.8% | inactive | –
CC(C)c1ccc(-c2ccc(-c3noc(Cc4c[nH]c5ccccc45)n3)o2)cc1 | 93.3% | inactive | –
CCCOc1ccc(-c2ccc(-c3noc(Cc4c[nH]c5ccccc45)n3)o2)cc1 | 115.5% | 90% | Activity [5]: 84.1%; Activity [6]: 98%; Activity [7]: inactive; Activity [8]: 80.4%; Activity [4]: 94%
CN(C)c1ccc(-c2ccc(-c3noc(Cc4c[nH]c5ccccc45)n3)o2)cc1 | inactive | inactive | Activity [6]: 98%; Activity [7]: inactive
OCc1ccc(-c2ccc(-c3noc(Cc4c[nH]c5ccccc45)n3)o2)cc1 | 92.1% | inactive | –
Clc1ccc(-c2ccc(-c3noc(Cc4c[nH]c5ccccc45)n3)o2)cc1 | 83.9% | inactive | –
Nc1ccc(-c2ccc(-c3noc(Cc4c[nH]c5ccccc45)n3)o2)cc1 | 92.4% | inactive | inhibition (INH) [9]: 2%; inhibition (INH) [10]: 26%; Activity [11]: 18.96%
N#Cc1ccc(-c2ccc(-c3noc(Cc4c[nH]c5ccccc45)n3)o2)cc1 | 93.3% | inactive | –
COc1ccc(-c2ccc(-c3noc(Cc4c[nH]c5ccccc45)n3)o2)cc1 | 91.5% | inactive | Activity [6]: 98%; Activity [7]: inactive
c1ccc(-c2ccc(-c3noc(Cc4c[nH]c5ccccc45)n3)o2)cc1 | inactive | inactive | –
Cc1cccc(-c2ccc(-c3noc(Cc4c[nH]c5ccccc45)n3)o2)c1 | inactive | inactive | –
Nc1ccc(-c2ccc(-c3noc(Cc4c[nH]c5ccccc45)n3)s2)cc1 | inactive | inactive | –
c1ccc2c(Cc3nc(-c4ccc(-c5ccc(N6CCOCC6)cc5)o4)no3)c[nH]c2c1 | inactive | inactive | –
Nc1ccc(-c2cccc(-c3noc(Cc4c[nH]c5ccccc45)n3)c2)cc1 | 106% | inactive | Activity [5]: inactive
CCOc1ccc(-c2ccc(-c3noc(Cc4c[nH]c5ccccc45)n3)o2)cc1 | 89.1% | inactive | Activity [5]: 76.2%; Activity [6]: 98%; Activity [7]: inactive; Activity [8]: 80.6%
Nc1ncc(-c2ccc(-c3noc(Cc4c[nH]c5ccccc45)n3)o2)cn1 | inactive | inactive | inhibition (INH) [9]: 2%; inhibition (INH) [10]: 26%
O=C(O[C@@H]1Cc2c(O)cc(O)cc2O[C@@H]1c1cc(O)c(O)c(O)c1)c1cc(O)c(O)c(O)c1 [EPIGALOCATECHIN GALLATE] | 96.2% | – | –
